Data on 25 molecules can be found in ChEMBL document CHEMBL1641433, “Replacement of the double bond of antitubulin chalcones with triazoles and tetrazoles: Synthesis and biological evaluation” (Bioorg Med Chem Lett, 2011).

Activity calls are given as the source filed them. No cut-off for these calls is given here. Some results are limits rather than exact numbers.

The first test relates to SH-SY5Y. The test is described as follows: Cytotoxicity against human SH-SY5Y cells after 48 hrs by MTT assay. The class given is functional, cell-based.
Settings: not given
A digest of the protocol: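 SH-SY5Y neuroblastoma cells treated 48 h across a dose range. Viability/proliferation read by MTT. IC50 taken from dose–response curves, mean ± SEM of at least eight determinations from two separate experiments.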
On to `COc1ccc(/C=C(\C)C(=O)c2cc(OC)c(OC)c(OC)c2)cc1O`, for which the IC50 – broadly, the midpoint of a concentration-inhibition curve – amounted to 0.00021 µM.
On to `COc1ccc(/C=C/C(=O)c2cc(OC)c(OC)c(OC)c2)cc1O`, for which the IC50 was 0.05 µM.

Test system in the next test: not listed separately
The test is described as follows: Inhibition of tubulin polymerization.
Settings: not given
`COc1ccc(/C=C(\C)C(=O)c2cc(OC)c(OC)c(OC)c2)cc1O` gave an IC50 of 1.8 µM.
For `COc1ccc(/C=C/C(=O)c2cc(OC)c(OC)c(OC)c2)cc1O`, the IC50 is 1 µM.

The next test has as its system SH-SY5Y. The test is described as follows: Cell cycle arrest in human SH-SY5Y cells assessed as accumulation at G0/G1 phase at 2 times IC50 concentration after 16 hrs by FACS analysis (reference value: 49 +/- 5.5%). Format: functional.
Settings: not given
In general terms: In flow cytometry, cells or beads pass a laser one at a time.
As to `COc1ccc(C(=O)C#Cc2cc(OC)c(OC)c(OC)c2)cc1`, the Activity was 76%.
Same read-out and setting: to `COc1ccc(C#CC(=O)c2cc(OC)c(OC)c(OC)c2)cc1` belongs 79%; to `COc1ccc(/C=C/C(=O)c2cc(OC)c(OC)c(OC)c2)cc1O`, 23%; to `COc1ccc(-n2nnnc2C(=O)c2cc(OC)c(OC)c(OC)c2)cc1O`, 41%.

The subject of a further test is SH-SY5Y. In words: Cell cycle arrest in human SH-SY5Y cells assessed as accumulation at G2/M phase at 2 times IC50 concentration after 16 hrs by FACS analysis (reference value: 15 +/- 4.8%). The class given is functional.
Settings: not given
As to `COc1ccc(C(=O)C#Cc2cc(OC)c(OC)c(OC)c2)cc1`, the Activity came to 8%.
On the same count and under the same terms, to `COc1ccc(C#CC(=O)c2cc(OC)c(OC)c(OC)c2)cc1` belongs 6%; to `COc1ccc(/C=C/C(=O)c2cc(OC)c(OC)c(OC)c2)cc1O`, 30%.
Still for that read-out and setting: with `COc1ccc(-n2nnnc2C(=O)c2cc(OC)c(OC)c(OC)c2)cc1O` the figure was 29%.

Another test deals with SH-SY5Y. The test is described as follows: Cell cycle arrest in human SH-SY5Y cells assessed as accumulation at S phase at 2 times IC50 concentration after 16 hrs by FACS analysis (reference value: 36 +/- 4%). The class given is functional.
Settings: not given
For `COc1ccc(C(=O)C#Cc2cc(OC)c(OC)c(OC)c2)cc1`, the Activity is given as 18%.
In the case of `COc1ccc(C#CC(=O)c2cc(OC)c(OC)c(OC)c2)cc1`, the Activity is 16%.
Regarding `COc1ccc(/C=C/C(=O)c2cc(OC)c(OC)c(OC)c2)cc1O`, the Activity is recorded as 48%.
Take `COc1ccc(-n2nnnc2C(=O)c2cc(OC)c(OC)c(OC)c2)cc1O`: the Activity amounted to 30%.

In another test the test system is SH-SY5Y. In words: Cytotoxicity against human SH-SY5Y cells assessed as cell viability at 10 uM after 48 hrs by MTT assay relative to control. Format: functional.
Settings: not given
A digest of the protocol:
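Single-concentration screen: SH-SY5Y cells given 10 µM compound for 48 h. Viability read by MTT and expressed as % of untreated control. Mean ± SEM of three replicates.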
For `COc1cc(C(=O)c2cn(-c3cc(OC)c(OC)c(OC)c3)nn2)cc(OC)c1OC`, the result was inactive.
Regarding `COc1cc(OC)cc(-n2cc(C(=O)c3cc(OC)c(OC)c(OC)c3)nn2)c1`, the result was inactive.
Regarding `COc1ccc(-n2cc(C(=O)c3cc(OC)c(OC)c(OC)c3)nn2)cc1`, the outcome was inactive.
Take `COc1ccc(-n2cc(C(=O)c3cc(OC)c(OC)c(OC)c3)nn2)cc1[N+](=O)[O-]`: the outcome was inactive.
In the case of `COc1cc(C(=O)c2cn(-c3cccc4ccccc34)nn2)cc(OC)c1OC`, the outcome was inactive.
Regarding `COc1ccc(-n2cc(C(=O)c3cc(OC)c(OC)c(OC)c3)nn2)cc1O`, the outcome was inactive.
On to `COc1cc(C(=O)c2cn(-c3ccc4c(c3)OCO4)nn2)cc(OC)c1OC`, for which the outcome was inactive.
In the case of `COc1ccc(-n2cc(C(=O)c3cc(OC)c(OC)c(OC)c3)nn2)c(OC)c1`, the outcome was inactive.
On the same count and under the same terms, to `COc1cc(C(=O)c2cn(-c3ccc4ccccc4c3)nn2)cc(OC)c1OC` belongs “inactive”; to `COc1ccc(-n2cc(C(=O)c3cc(OC)c(OC)c(OC)c3)nn2)cc1F`, “inactive”.
As for `COc1cc(C(=O)c2cn(-c3cnc4ccccc4c3)nn2)cc(OC)c1OC`, the outcome was inactive.
`COc1ccc(-n2cc(C(=O)c3cc(OC)c(OC)c(OC)c3)nn2)cc1OC`: the outcome was inactive.
Same read-out and setting: with `COc1cc(OC(F)(F)F)cc(-n2cc(C(=O)c3cc(OC)c(OC)c(OC)c3)nn2)c1` the entry was “inactive”; with `COc1cc(-n2cc(C(=O)c3cc(OC)c(OC)c(OC)c3)nn2)ccc1O`, “inactive”; with `COc1cc(C(=O)c2cn(-c3ccc(OC(F)(F)F)cc3)nn2)cc(OC)c1OC`, “inactive”.
As to `COc1ccccc1-n1cc(C(=O)c2cc(OC)c(OC)c(OC)c2)nn1`, the result was inactive.
In the case of `COc1cccc(-n2cc(C(=O)c3cc(OC)c(OC)c(OC)c3)nn2)c1`, the result was inactive.
Consider `COc1cccc(-n2cc(C(=O)c3cc(OC)c(OC)c(OC)c3)nn2)c1O`, for which the outcome was inactive.

The test is the same for the next values; noted with them: read-out: Activity.
On to `COc1ccc(C(=O)C#Cc2cc(OC)c(OC)c(OC)c2)cc1`, for which the viability at 10 µM was 20.4%.
Regarding `COc1ccc(C#CC(=O)c2cc(OC)c(OC)c(OC)c2)cc1`, the viability at 10 µM is 27.7%.
For the molecule `COc1ccc(/C=C/C(=O)c2cc(OC)c(OC)c(OC)c2)cc1O`, the viability at 10 µM amounted to 17%.
`COc1ccc(-c2[nH]nnc2C(=O)c2cc(OC)c(OC)c(OC)c2)cc1`: the viability at 10 µM is greater than 70%.
On to `COc1ccc(-n2nnnc2C(=O)c2cc(OC)c(OC)c(OC)c2)cc1O`, for which the viability at 10 µM was 51.6%.
As to `COc1ccc(C(=O)c2nn[nH]c2-c2cc(OC)c(OC)c(OC)c2)cc1`, the viability at 10 µM was greater than 70%.
